From ChEMBL document CHEMBL1138360, “Hypoxia-selective 3-alkyl 1,2,4-benzotriazine 1,4-dioxides: the influence of hydrogen bond donors on extravascular transport and antitumor activity” (J Med Chem, 2007)

Columns and labels:
[1] = AUC (0 to infinity) in CD1 mouse plasma at 562 umol/kg, ip; type: ADME, organism-based; design: dose 562 umol/kg, time infinity, route intraperitoneal
Summary of the method: (§1)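 Single i.p. dose to homozygous nude CD-1 Foxn1nu mice, at 75 or 100% of MTD (MTD set by 1.33-fold dose steps; highest dose without death, >15% weight loss or severe morbidity in any of six mice). Total drug measured in plasma by HPLC. AUC, Cmax and terminal t½ derived noncompartmentally. Measured levels taken as free drug.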

[2] = Toxicity in ip dosed CD1 mouse; type: organism-based; settings: in vivo
Summary of the method: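 Single i.p. doses given to homozygous nude CD-1 Foxn1nu mice, with the vehicle formulated per compound. Doses escalated in 1.33-fold increments. MTD was defined as the highest dose causing no mortality, no body weight loss >15% and no other severe morbidity in any of six mice.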

SiHa [3] = assay: Cytotoxicity against SiHa cells under hypoxic condition after 4 hrs; type: functional, cell-based; settings: Homo sapiens
Summary of the method: (§2)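 HT29 or SiHa cells exposed to drug for 4 h in 96-well plates under anoxia (H2/Pd anaerobic chamber). IC50 determined.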

SiHa [4] = assay: Ratio of IC50 for SiHa cells in aerobic condition to IC50 for SiHa cells in hypoxic condition after 4 hrs; type: functional, Homo sapiens
Summary of the method: (§3)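 Aerobic and anoxic (H2/Pd chamber) IC50s measured in the same experiment after 4 h exposure, HT29 or SiHa cells. Ratio computed as aerobic IC50/anoxic IC50.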

[5] = Cmax in CD1 mouse plasma at 562 umol/kg, ip; type: ADME, organism-based; design: dose 562 umol/kg, route intraperitoneal; summary of the method: as §1
[6] = Terminal half life in CD1 mouse plasma at 562 umol/kg, ip; type: ADME, organism-based; summary of the method: as §1
HT-29 [7] = assay: Cytotoxicity against HT29 cells under hypoxic condition after 4 hrs; type: functional, cell-based; settings: Homo sapiens, HT-29, 4 h; summary of the method: as §2
HT-29 [8] = assay: Diffusion coefficient, D in aerobic HT29 multicellular layers; type: ADME, cell-based; settings: human
Summary of the method: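 Drug flux measured through HT29 multicellular layers on Teflon support membranes under 95% O2 at 37 °C, 50 µM initial donor concentration. Donor and receiver levels fitted with a diffusion model. Layer thickness estimated from flux of internal standard urea.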

HT-29 [9] = assay: Cell viability in anoxic HT29 cells assessed as drug level providing 10% surviving fraction by clonogenic assay; type: cell-based; settings: human
HT-29 [10] = assay: Ratio of IC50 for HT29 cells in aerobic condition to IC50 for HT29 cells in hypoxic condition after 4 hrs; type: functional, Homo sapiens; summary of the method: as §3
HT-29 [11] = assay: Drug penetration in anoxic HT29 cells assessed as penetration half distance; type: ADME, cell-based; settings: human
HT-29 [12] = assay: Antitumor activity against HT29 tumor inoculated in CD1 nude mouse at 562 umol/kg, ip administered 5 mins after gamma irradiation by excision assay relative to radiation alone; type: functional, Homo sapiens
Summary of the method: (§4)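 HT29 xenografts in nude CD-1 mice received 20 Gy γ radiation, then a single i.p. drug dose 5 min later, at 100% or 75% of MTD. Tumors excised 18 h afterwards, dissociated to single cells and plated for clonogens/g tumor. Hypoxic cell kill = log(clonogens/g, radiation only) − log(clonogens/g, radiation + drug).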

HT-29 [13] = assay: Antitumor activity against HT29 tumor inoculated in CD1 nude mouse at 562 umol/kg, ip relative to control; type: functional, Homo sapiens
[14] = Terminal half life in CD1 mouse plasma at 133 umol/kg, ip; type: ADME, organism-based; summary of the method: as §1
[15] = AUC (0 to infinity) in CD1 mouse plasma at 133 umol/kg, ip; type: ADME, organism-based; design: dose 133 umol/kg, route intraperitoneal, time infinity; summary of the method: as §1
[16] = Cmax in CD1 mouse plasma at 133 umol/kg, ip; type: ADME, organism-based; design: dose 133 umol/kg, route intraperitoneal; summary of the method: as §1
[17] = Cmax in CD1 mouse plasma at 316 umol/kg, ip; type: ADME, organism-based; design: dose 316 umol/kg, route intraperitoneal; summary of the method: as §1
HT-29 [18] = assay: Antitumor activity against HT29 tumor inoculated in CD1 nude mouse at 316 umol/kg, ip administered 5 mins after gamma irradiation by excision assay relative to radiation alone; type: functional, Homo sapiens; summary of the method: as §4
[19] = AUC (0 to infinity) in CD1 mouse plasma at 316 umol/kg, ip; type: ADME, organism-based; design: dose 316 umol/kg, time infinity, route intraperitoneal; summary of the method: as §1
[20] = Terminal half life in CD1 mouse plasma at 316 umol/kg, ip; type: ADME, organism-based; summary of the method: as §1
[21] = Cmax in CD1 mouse plasma at 750 umol/kg, ip; type: ADME, organism-based; design: dose 750 umol/kg, route intraperitoneal; summary of the method: as §1
HT-29 [22] = assay: Antitumor activity against HT29 tumor inoculated in CD1 nude mouse at 750 umol/kg, ip administered 5 mins after gamma irradiation by excision assay relative to radiation alone; type: functional, Homo sapiens; summary of the method: as §4
[23] = Terminal half life in CD1 mouse plasma at 750 umol/kg, ip; type: ADME, organism-based; summary of the method: as §1
[24] = AUC (0 to infinity) in CD1 mouse plasma at 750 umol/kg, ip; type: ADME, organism-based; design: dose 750 umol/kg, time infinity, route intraperitoneal; summary of the method: as §1
HT-29 [25] = assay: Antitumor activity against HT29 tumor inoculated in CD1 nude mouse at 1000 umol/kg, ip relative to control

Compound	MTD [2] [µmol/kg]	IC50 (SiHa [3]) [µM]	Ratio IC50 (SiHa [4])	IC50 (HT-29 [7]) [µM]	D (HT-29 [8])	Activity (HT-29 [9]) [µM·h]	Ratio IC50 (HT-29 [10])	Penetration half distance (HT-29 [11]) [µm]	also measured
CCc1n[n+]([O-])c2ccccc2[n+]1[O-]	562	5.9	84	6.8	26.12 10^-7cm2/sec	19.7	54	63	AUC(0-inf) [1]: 146 µM·h; Cmax [5]: 271 µM; half-life [6]: 11.2 min; Activity (HT-29 [12]): 0.89%; Activity (HT-29 [13]): 0.11%
CCc1n[n+]([O-])c2ccc(OCCN3CCCCC3)cc2[n+]1[O-]	178	1	302	1.5	–	6.8	254	34	half-life [14]: 25 min; AUC(0-inf) [15]: 7.75 µM·h; Cmax [16]: 9.8 µM
CCc1n[n+]([O-])c2cc(OCCCN3CCOCC3)ccc2[n+]1[O-]	421	1.3	181	3	–	7.1	147	34	Cmax [17]: 30.1 µM; Activity (HT-29 [18]): 0.98%; AUC(0-inf) [19]: 33 µM·h; half-life [20]: 36 min
CCc1n[n+]([O-])c2ccc(OCCCN3CCOCC3)cc2[n+]1[O-]	1000	4.3	217	6.8	7.48 10^-7cm2/sec	38.6	153	–	Cmax [21]: 150 µM; Activity (HT-29 [22]): 1.66%; half-life [23]: 34.8 min; AUC(0-inf) [24]: 162 µM·h; Activity (HT-29 [25]): 0.14%; Activity (HT-29 [11]): 64 µM
